Source: ChEMBL document CHEMBL2346536, “Biscatecholate-monohydroxamate mixed ligand siderophore-carbacephalosporin conjugates are selective sideromycin antibiotics that target Acinetobacter baumannii” (2013)
Values after ≈ are worked out from the molar mass of the structure shown. Active and inactive are the calls of the source. No cut-off for these calls is given here.

Assays:
Escherichia coli = experiment: Antibacterial activity against Escherichia coli ATCC 25922 after 18 hrs by broth microdilution method; format: functional; details: ATCC 25922, 18 h
Method in brief: (§1)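 Broth microdilution MICs per CLSI guidelines, read by visual end point; each compound tested in triplicate.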

Enterococcus faecium = experiment: Antibacterial activity against Enterococcus faecium NCTC 7171 after 18 hrs by broth microdilution method; format: functional; details: NCTC 7171, 18 h; method in brief: as §1
Pseudomonas aeruginosa = experiment: Antibacterial activity against Pseudomonas aeruginosa ATCC 27853 after 18 hrs by broth microdilution method; format: functional; details: ATCC 27853, 18 h; method in brief: as §1
Staphylococcus aureus [1] = experiment: Antibacterial activity against Staphylococcus aureus SG 511 after 18 hrs by broth microdilution method; format: functional; details: SG 511, 18 h; method in brief: as §1
Acinetobacter baumannii [2] = experiment: Antibacterial activity against Acinetobacter baumannii ATCC 17961 after 18 hrs by broth microdilution method; format: functional; details: ATCC 17961, 18 h; method in brief: as §1
Klebsiella aerogenes = experiment: Antibacterial activity against Enterobacter aerogenes ATCC 35029 after 18 hrs by broth microdilution method; format: functional; details: ATCC 35029, 18 h; method in brief: as §1
Klebsiella pneumoniae = experiment: Antibacterial activity against Klebsiella pneumoniae ATCC 700603 after 18 hrs by broth microdilution method; format: functional; details: ATCC 700603, 18 h; method in brief: as §1
Acinetobacter baumannii [3] = experiment: Antibacterial activity against Acinetobacter baumannii ATCC 17961 in Fe(3)-deficient Mueller-Hinton no.2 broth media assessed as diameter of growth inhibition zone after 18 to 24 hrs by agar diffusion assay; format: functional
Method in brief: (§2)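 Modified Kirby–Bauer agar diffusion on Mueller–Hinton no. 2 agar, made iron-deficient with 100 μM 2,2′-bipyridine or iron-supplemented with 100 μM FeCl₃. Read-out was growth inhibition zone diameter (mm), averaged over three independent trials.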

Staphylococcus aureus [4] = experiment: Antibacterial activity against Staphylococcus aureus SG 511 in Fe(3)-supplemented Mueller-Hinton no.2 broth media after 18 hrs by broth microdilution method; format: functional; details: SG 511, 18 h
Method in brief: (§3)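 CLSI broth microdilution in cation-adjusted Mueller–Hinton no. 2 broth. The iron-deficient broth contained 100 μM 2,2′-bipyridine and the iron-supplemented broth 100 μM FeCl₃. MIC was read by visual end point, each compound in triplicate.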

Acinetobacter baumannii [5] = experiment: Antibacterial activity against Acinetobacter baumannii ATCC 17961 in Fe(3)-deficient Mueller-Hinton no.2 broth media after 18 hrs by broth microdilution method; format: functional; details: ATCC 17961, 18 h; method in brief: as §3
Acinetobacter baumannii [6] = experiment: Antibacterial activity against Acinetobacter baumannii ATCC 17961 at 0.5 mM after 18 to 24 hrs by agar diffusion assay in presence of Fe3-complex of N-[5-(3-{[4-(2,3-Dihydroxy-benzoylamino)-butyl]-[3-(2,3-dihydroxy-benzoylamino)-propyl]-carbamoyl}-propionylamino)-pentyl]-N-hydroxy-succinamic acid; format: functional, organism-based
Method in brief: (§4)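 Paper-strip competition on agar. LB cultures grown 18–24 h were suspended in 0.9% saline at […] (0.5 McFarland), then 0.1 mL was mixed into 34 mL MHII agar + 2,2′-bipyridine at 47 °C. Strips were soaked in 0.5 mM sideromycin or 2.0 mM siderophore (1:10 DMSO:MeOH). Plates ran 37 °C for 18–24 h and were photographed at 48 h.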

Staphylococcus aureus [7] = experiment: Antibacterial activity against Staphylococcus aureus SG 511 in Fe(3)-supplemented Mueller-Hinton no.2 broth media assessed as diameter of growth inhibition zone after 18 to 24 hrs by agar diffusion assay; format: functional, organism-based; method in brief: as §2
Staphylococcus aureus [8] = experiment: Antibacterial activity against Staphylococcus aureus SG 511 in Fe(3)-deficient Mueller-Hinton no.2 broth media after 18 hrs by broth microdilution method; format: functional; details: SG 511, 18 h; method in brief: as §3
Acinetobacter baumannii [9] = experiment: Antibacterial activity against Acinetobacter baumannii ATCC 17961 in Fe(3)-supplemented Mueller-Hinton no.2 broth media after 18 hrs by broth microdilution method; format: functional; details: ATCC 17961, 18 h; method in brief: as §3
Staphylococcus aureus [10] = experiment: Antibacterial activity against Staphylococcus aureus SG 511 in Fe(3)-deficient Mueller-Hinton no.2 broth media assessed as diameter of growth inhibition zone after 18 to 24 hrs by agar diffusion assay; format: functional, organism-based; method in brief: as §2
Acinetobacter baumannii [11] = experiment: Antibacterial activity against Acinetobacter baumannii ATCC 17961 at 0.5 mM after 18 to 24 hrs by agar diffusion assay in presence of N-[5-(3-{[4-(2,3-Dihydroxy-benzoylamino)-butyl]-[3-(2,3-dihydroxy-benzoylamino)-propyl]-carbamoyl}-propionylamino)-pentyl]-N-hydroxy-succinamic acid; format: functional, organism-based; method in brief: as §4
Acinetobacter baumannii [12] = experiment: Antibacterial activity against Acinetobacter baumannii ATCC 17961 in Fe(3)-supplemented Mueller-Hinton no.2 broth media assessed as diameter of growth inhibition zone after 18 to 24 hrs by agar diffusion assay; format: functional; method in brief: as §2
Staphylococcus aureus [13] = experiment: Antibacterial activity against Staphylococcus aureus SG 511 at 0.5 mM after 18 to 24 hrs by agar diffusion assay in presence of Fe3-complex of N-[5-(3-{[4-(2,3-Dihydroxy-benzoylamino)-butyl]-[3-(2,3-dihydroxy-benzoylamino)-propyl]-carbamoyl}-propionylamino)-pentyl]-N-hydroxy-succinamic acid; format: functional, organism-based; method in brief: as §4
Staphylococcus aureus [14] = experiment: Antibacterial activity against Staphylococcus aureus SG 511 at 0.5 mM after 18 to 24 hrs by agar diffusion assay in presence of N-[5-(3-{[4-(2,3-Dihydroxy-benzoylamino)-butyl]-[3-(2,3-dihydroxy-benzoylamino)-propyl]-carbamoyl}-propionylamino)-pentyl]-N-hydroxy-succinamic acid; format: functional, organism-based; method in brief: as §4

SMILES	MIC (Escherichia coli) [µM]	MIC (Enterococcus faecium) [µM]	MIC (Pseudomonas aeruginosa) [µM]	MIC (Staphylococcus aureus [1]) [µM]	MIC (Acinetobacter baumannii [2]) [µM]	MIC (Klebsiella aerogenes) [µM]	MIC (Klebsiella pneumoniae) [µM]	diameter of the inhibition zone (DIZ) (Acinetobacter baumannii [3]) [mm]	MIC (Staphylococcus aureus [4]) [µM]	MIC (Acinetobacter baumannii [5]) [µM]	Activity (Acinetobacter baumannii [6])	Activity (Staphylococcus aureus [7])	MIC (Staphylococcus aureus [8]) [µM]	MIC (Acinetobacter baumannii [9]) [µM]	Activity (Staphylococcus aureus [10])	Activity (Acinetobacter baumannii [11])	diameter of the inhibition zone (DIZ) (Acinetobacter baumannii [12]) [mm]	Activity (Staphylococcus aureus [13])	Activity (Staphylococcus aureus [14])
O=C(O)CCC(=O)N(O)CCCCCNC(=O)CCC(=O)N(CCCCNC(=O)c1cccc(O)c1O)CCCNC(=O)c1cccc(O)c1O	> 128	> 128	> 128	> 128	> 128	> 128	> 128	–	–	–	–	–	–	–	–	–	–	–	–
N[C@@H](C(=O)N[C@@H]1C(=O)N2C(C(=O)O)=C(Cl)CC[C@H]12)c1ccccc1 [LORACARBEF ANHYDROUS]	2 (≈ 0.7 µg/mL)	32 (≈ 11.2 µg/mL)	> 128	1 (≈ 0.35 µg/mL)	> 128	> 128	128 (≈ 44.8 µg/mL)	–	–	–	–	–	–	–	–	–	–	–	–
O=C(CCC(=O)N(CCCCNC(=O)c1cccc(O)c1O)CCCNC(=O)c1cccc(O)c1O)NCCCCCN(O)C(=O)CCC(=O)N[C@H](C(=O)N[C@@H]1C(=O)N2C(C(=O)O)=C(Cl)CC[C@H]12)c1ccccc1	8 (≈ 8.4 µg/mL)	> 128	> 128	32 (≈ 33.6 µg/mL)	0.125 (≈ 0.131 µg/mL)	> 128	> 128	20.6	64 (≈ 67.2 µg/mL)	0.0078 (≈ 0.00819 µg/mL)	inactive	Active	32 (≈ 33.6 µg/mL)	0.5 (≈ 0.525 µg/mL)	Active	inactive	16.2	Active	Active
O=C(O)c1cn(C2CC2)c2cc(N3CCNCC3)c(F)cc2c1=O [CIPROFLOXACIN]	< 0.015	8 (≈ 2.65 µg/mL)	0.125 (≈ 0.0414 µg/mL)	0.5 (≈ 0.166 µg/mL)	0.25 (≈ 0.0828 µg/mL)	< 0.015	0.25 (≈ 0.0828 µg/mL)	–	–	–	–	–	–	–	–	–	–	–	–
O=C(CCC(=O)N(CCCCNC(=O)c1cccc(O)c1O)CCCNC(=O)c1cccc(O)c1O)NCCCCCN(O)C(=O)CCC(=O)N1CCN(c2cc3c(cc2F)c(=O)c(C(=O)O)cn3C2CC2)CC1	> 128	> 128	> 128	> 128	> 128	> 128	> 128	–	–	–	–	–	–	–	–	–	–	–	–
